Results reported in ChEMBL document CHEMBL1124668, “Solid-phase synthesis of 16 potent (selective and nonselective) in vivo antagonists of oxytocin” (J Med Chem, 1989).
Starred links: 1 amine or outer side, 2 acyl side, 3 side chain; linkers in the order of their positions; H or OH if unused. Positions of bridges follow the written chain, without caps; N, C: chain ends. Non-standard residues stand in square brackets, D forms with d. Residues, ends and D or L forms follow the SMILES beside them. X1 = O=C(CC1(S[*:2])CCCCC1)[*:1]; Orn = NCCC[C@H](N)C(=O)O

What was measured:
[1] = system: Rattus norvegicus; test: In vivo antidiuretic activity as intravenous antagonist dose in estrogen pretreated rats; assay type: functional, Urine
[2] = system: Rattus norvegicus; test: Antivasopressor activity in vivo in phenoxybenzamine pre-treated rats.; assay type: functional
Outline: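 Rats pretreated with phenoxybenzamine, under urethane anesthesia; antagonist given iv; agonist USP Posterior Pituitary Reference Standard; read-out is pressor response. Effective dose (nmol/kg) is the dose that cuts the response to 2X units of agonist to that of 1X unit, interpolated semilogarithmically from bracketing doses. pA2 assumes a 67 mL/kg distribution volume. SEM is given where there are ≥4 independent estimates.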

[3] = system: Rattus norvegicus; test: In vivo inhibition of estrogen induced changes in interuterine pressure in rats.; assay type: functional
Outline: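 Rats pretreated with estrogen, under urethane anesthesia; antagonist given iv; read-out is change in integrated intrauterine pressure; agonist synthetic oxytocin. Effective dose (nmol/kg) is the dose that cuts the response to 2X units of agonist to the response to 1X unit, interpolated on a semilog scale from doses above and below it. pA2 is derived assuming a 67 mL/kg distribution volume.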

[4] = system: Rattus norvegicus; test: In vivo antidiuretic activity as intravenous antagonist dose in estrogen pretreated rats; Weak partial agonist/antagonist; assay type: functional, Urine
[5] = system: Rattus norvegicus; test: Antidiuretic activity in rats as intravenous dose required for reduction of 2x agonist response to equal 1x effect in estrogen pretreated rats; weak partial agonist/antagonist; assay type: functional, Urine
[6] = species: Rattus norvegicus; test: Antidiuretic activity in rat; assay type: functional, Urine

SMILES | Activity [1] | ED [2] | ED [3] | Activity [4] | ED [5] | Activity [6]
CC[C@H](C)[C@@H]1NC(=O)[C@H](Cc2ccc(OC)cc2)NC(=O)CC2(CCCCC2)SSC[C@@H](C(=O)N2CCC[C@H]2C(=O)N[C@@H](CCCN)C(=O)N[C@@H](Cc2ccc(O)cc2)C(N)=O)NC(=O)[C@H](CC(N)=O)NC(=O)[C@H]([C@@H](C)O)NC1=O (Y(Me)ITNCP[Orn]Y-NH2; linker N-5 via X1) | 0.015 mg | 6.6 nM/kg | 1 nM/kg | – | – | –
CC[C@H](C)[C@@H]1NC(=O)[C@H](Cc2ccc(OC)cc2)NC(=O)CC2(CCCCC2)SSC[C@@H](C(=O)N2CCC[C@H]2C(=O)N[C@@H](CCCN)C(=O)N[C@@H](CC(C)C)C(N)=O)NC(=O)[C@H](CC(N)=O)NC(=O)[C@H]([C@@H](C)O)NC1=O (Y(Me)ITNCP[Orn]L-NH2; linker N-5 via X1) | – | 27 nM/kg | 1.8 nM/kg | 0.029 mg | – | –
CC[C@H](C)[C@@H]1NC(=O)[C@H](Cc2ccc(OC)cc2)NC(=O)CC2(CCCCC2)SSC[C@@H](C(=O)N2CCC[C@H]2C(=O)N[C@@H](CCCN)C(=O)NCC(N)=O)NC(=O)[C@H](CC(N)=O)NC(=O)[C@H]([C@@H](C)O)NC1=O (Y(Me)ITNCP[Orn]G-NH2; linker N-5 via X1) | – | 9.9 nM/kg | 2 nM/kg | – | ~330 nM/kg | 0.01 mg
